Bioassay records: PubChem, several laboratories
Shown are actives, neighbours in structure and some others; about 1.5% of the full set was active somewhere.
PREPL inh: PREPL enzyme inhibitors, primary screen, biochemical, fluorescence polarization | Prolyl endopeptidase-like (Homo sapiens), Q4J6C6 | recombinant PREPL, fluorescence polarization activity-based probe | inhibition, % at 5.96 µM | hit rate 0.68% among 320,000; in the data active means inhibition above about 43%;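 further: 0% = enzyme with DMSO and 100% = wells lacking enzyme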
UBC13 polyUb: UBC13 polyubiquitin chain formation inhibitors, primary screen, biochemical, TR-FRET, uHTS. Ubiquitin-conjugating enzyme E2 N (Homo sapiens), P61088. inhibition, % at 20 µM. hit rate 0.47% among 330,000; in the data active means inhibition above about 45%, passing the limit was not always enough
Target sequence (P61088 whole entry, looked up): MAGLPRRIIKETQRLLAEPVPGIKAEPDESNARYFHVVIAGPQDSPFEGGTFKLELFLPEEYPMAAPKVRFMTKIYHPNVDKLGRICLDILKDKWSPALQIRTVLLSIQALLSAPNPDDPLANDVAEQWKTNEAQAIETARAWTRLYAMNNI
Apaf-1 inh: inhibitors of human Apaf-1 apoptosome, primary screen, biochemical, DEVD-Rh110 fluorescence, uHTS; Apoptotic protease-activating factor 1 (Homo sapiens), O14727; reconstituted apoptosome caspase-3 activity; inhibition, % at 20 µM; hit rate 0.71% among 330,000; AID 489030, 2010; active means inhibition of at least 40% at 20 µM;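 further: plate controls were DMSO wells for no effect and DEVD-CHO caspase inhibitor wells for full effect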
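Medium: Hepes buffer, pH 7.5 / System: biochemical Apaf-1 apoptosome reconstitution / Measured by: Rh110 fluorescence, excitation 480 nm, emission 540 nm / Times: compound with Apaf-1, dATP, procaspase-3 30 min, then 50 min reaction, room temperature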
UCH37 inh: inhibitors of human UCH37 deubiquitinase, primary screen, biochemical, Ub-AMC cleavage, fluorescence | purified proteasome/UCH37 | Ubiquitin carboxyl-terminal hydrolase isozyme L5 (Homo sapiens), Q9Y5K5 | inhibition, % (no concentration beside the values) | hit rate 0.33% among 330,000;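 active means mean inhibition over replicate wells above about 20%, limit read from the data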;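 further: 0% = compound-free wells with enzyme and 100% = wells lacking proteasome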
Target sequence (Q9Y5K5 whole entry, looked up): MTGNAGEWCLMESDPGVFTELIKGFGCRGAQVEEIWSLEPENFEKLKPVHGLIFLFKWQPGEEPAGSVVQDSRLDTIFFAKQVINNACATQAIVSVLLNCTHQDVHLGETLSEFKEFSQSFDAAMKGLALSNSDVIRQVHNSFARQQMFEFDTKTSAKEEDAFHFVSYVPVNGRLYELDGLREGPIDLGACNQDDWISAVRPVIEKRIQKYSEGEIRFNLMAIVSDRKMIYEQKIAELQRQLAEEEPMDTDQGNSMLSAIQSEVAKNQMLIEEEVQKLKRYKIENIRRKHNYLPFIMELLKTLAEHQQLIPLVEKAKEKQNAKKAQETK
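Test system – human UCH37 enzyme supplied as purified proteasome complex · Incubation – 30 min preincubation with enzyme, 25 min cleavage at room temperature · Detection – AMC fluorescence from Ub-AMC cleavage, excitation 355 nm, emission 460 nm · Benchmarks – no-proteasome wells (full inhibition) and compound-free wells (no inhibition)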
Apaf-1 inh conf: Apaf-1 inhibitors, single-dose retest, confirmation, biochemical, fluorescence, DEVD-Rh110, 20 µM; hit rate 25% among 1,800; reconstituted apoptosome, caspase-3 DEVD-Rh110 fluorescence; shares compounds with Apaf-1 inh; inhibition, % at 20 µM;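 active means mean inhibition of at least 40% at 20 µM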;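 further: plate controls were DMSO wells for no effect and DEVD-CHO caspase inhibitor control wells for full effect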
Rh110 quench: Rh110 fluorescence interference by putative Apaf-1 inhibitors, confirmation, artefact control for Apaf-1 inhibitor project, biochemical, 20 µM. 1,800 tested, under 10 active. shares compounds with Apaf-1 inh. activation (fluorescence interference), % at 20 µM. AID 504615, 2011. quenched caspase reaction;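 active means signal rise of 40% or more at 20 µM, treated as a fluorescence artifact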
Fluor interf inh: fluorescence interference of Apaf-1 inhibitor hits, dose response, artefact control for Apaf-1 inhibitor project; shares compounds with Apaf-1 inh; fluorescence interference counterscreen, Apaf-1 assay format; IC50, µM; 460 tested, under 10 active; AID 588538, 2011; call rule not given here
Numbers without * were called inactive.

Screening COc1ccc(C(CCN2CCOCC2)c2c(OC)cc(OC)c3c(-c4ccccc4)cc(=O)oc23)cc1 (stereo not drawn) returned Apaf-1 inh 53*, UCH37 inh -10, Apaf-1 inh conf 2 and Rh110 quench 7.
`Fc1ccc(-[n+]2nc(Nc3ccccc3)sc2-c2c3ccccc3cc3ccccc23)cc1` gave PREPL inh 13, UBC13 polyUb -8, Apaf-1 inh 42*, UCH37 inh 5, Apaf-1 inh conf 15 and Rh110 quench 4.
Screening Cn1c(=O)c2[nH]c(=O)cnc2n(C)c1=S returned PREPL inh 18, UBC13 polyUb -11, Apaf-1 inh 56*, UCH37 inh -6, Apaf-1 inh conf 9 and Rh110 quench 2.
COc1ccc(CNC(=O)Nc2cccc(Cl)c2)cc1 was read as UBC13 polyUb -4, Apaf-1 inh -5 and UCH37 inh 3.
Screening CCCN(CC(=O)Nc1ccccc1C)C(=O)COc1ccc2c(c1)CCC2 returned PREPL inh 2, UBC13 polyUb 14, Apaf-1 inh 60*, UCH37 inh 3, Apaf-1 inh conf 37 and Rh110 quench 5.
`COCCNC(=O)C(=O)NN=Cc1ccc(C(=O)OC)cc1` gave UCH37 inh 1.
`CN(CCC#N)C(=O)COC(=O)C1c2ccccc2Oc2ccccc21` gave PREPL inh -3, UBC13 polyUb 7, Apaf-1 inh 3 and UCH37 inh 0.
For Cc1[nH][nH]c(=O)c1C(c1ccc(-c2ccc(F)cc2)o1)c1c(C)[nH][nH]c1=O the results were PREPL inh 3, UBC13 polyUb -104, Apaf-1 inh 72*, UCH37 inh 22*, Apaf-1 inh conf 32 and Rh110 quench 5.
`CC(Cn1nc([N+](=O)[O-])cc1C)=NNC(=O)c1cccc(Br)c1` gave UCH37 inh 2.
Screening Cc1ccc(C)c(NC(=O)CN(C)C(=O)c2cccc(S(=O)(=O)N3CCN(Cc4ccccc4)CC3)c2)c1 returned PREPL inh 19, UBC13 polyUb 2, Apaf-1 inh 41*, UCH37 inh 2, Apaf-1 inh conf 37 and Rh110 quench 0.
For CC(=O)Nc1ccc(NC(=O)Oc2ccccc2)cc1 the results were PREPL inh 9, UBC13 polyUb 2, Apaf-1 inh -14 and UCH37 inh 2.
Screening C[C@@H]1CN([C@@H](C)CO)C(=O)Cc2cc(NC(=O)Nc3ccc(F)cc3)ccc2O[C@@H]1CN(C)Cc1ccc(Cl)c(Cl)c1 returned PREPL inh 14, UBC13 polyUb -16, Apaf-1 inh 22 and UCH37 inh 1.
For COCCN(Cc1ccccc1)C(=O)c1cccc(S(=O)(=O)N2CCN(c3ccccc3)CC2)c1 the results were PREPL inh -24, UBC13 polyUb 13, Apaf-1 inh 43*, UCH37 inh 4, Apaf-1 inh conf 42*, Rh110 quench 6 and Fluor interf inh >100.
Screening O=C(CCN1C(=O)c2cccc3cccc(c23)C1=O)NC1CCS(=O)(=O)C1 (stereo not drawn) returned PREPL inh 1, UBC13 polyUb 2, Apaf-1 inh -6 and UCH37 inh -113.
`O=C(NN=CC1CC2C=CC1C2)c1ccccc1O` (stereo not drawn) gave UCH37 inh -11.
Screening O=C(COc1ccccc1Cl)Nc1ccc(N2CCCC2)cc1 returned PREPL inh 11, UBC13 polyUb -13, Apaf-1 inh 29 and UCH37 inh -3.
For O=S(=O)(N=C(c1ccccc1F)N1CCCCC1)c1ccccc1 the results were UCH37 inh 4.
For Cc1ccc(C=NNC(=O)CN2C(=O)CSc3ccccc32)o1 the results were UCH37 inh 4.
Screening CCCCCCN1C(=O)C(O)=C(C(C)=O)C1c1ccc(Cl)cc1 (stereo not drawn) returned PREPL inh 0, UBC13 polyUb -9, Apaf-1 inh 5 and UCH37 inh 2.
C#CCOCCOCCOCCNc1nc(N2CCN(C(=O)[C@H](CCC(=O)O)n3cc(C(N)Cc4ccc(O)cc4)nn3)CC2)nc(N2CCN(C(=O)[C@H](CCC(=O)O)n3cc(C(N)CC(C)C)nn3)CC2)n1 (stereo partly drawn) was read as PREPL inh 5, UBC13 polyUb -22, Apaf-1 inh 13 and UCH37 inh 3.
COC(=O)CCC(=O)OC1(C)C(=O)C=C2C=C(C3CC3)N(CCc3ccccn3)C=C2C1=O (stereo not drawn) was read as PREPL inh 22, UBC13 polyUb -85, Apaf-1 inh 53*, UCH37 inh 7, Apaf-1 inh conf 38 and Rh110 quench 4.
`COc1cc(Br)c(C(=O)c2nccc3cc(OC)c(OC)cc23)cc1OC` gave PREPL inh 26, UBC13 polyUb -104, Apaf-1 inh 89*, Apaf-1 inh conf 79*, Rh110 quench 3 and Fluor interf inh >100.
`Cc1[nH]n(-c2ccc([N+](=O)[O-])cc2)c(=O)c1/C=N/N1CCOCC1` gave PREPL inh -3, UBC13 polyUb -7, Apaf-1 inh 44*, Apaf-1 inh conf 0 and Rh110 quench -2.
`CCc1ccccc1NC(=O)CCNS(=O)(=O)c1cc(Br)cnc1N` gave PREPL inh -2, UBC13 polyUb 11, Apaf-1 inh 49*, UCH37 inh 0, Apaf-1 inh conf 12 and Rh110 quench 9.
For CN(C)S(=O)(=O)c1ccc(C(=O)NCC(=O)NN=Cc2ccccc2)cc1 the results were UCH37 inh 2.
Nc1ncc(Br)cc1N=Cc1ccccc1 was read as PREPL inh 1, UBC13 polyUb -22, Apaf-1 inh 62*, UCH37 inh 5, Apaf-1 inh conf 8 and Rh110 quench -2.
`COc1ccc(C(=O)c2c3ccc(C(F)(F)F)cc3[n+]([O-])n2CCCC(N)=O)cc1` gave PREPL inh 11, UBC13 polyUb -15, Apaf-1 inh 11 and UCH37 inh 3.
Screening CC(C)(C)c1ccc(S(=O)(=O)/N=C2\C=C(NS(=O)(=O)c3ccccc3)C(=O)c3ccccc32)cc1 returned PREPL inh 7, UBC13 polyUb -81, Apaf-1 inh 46*, Apaf-1 inh conf 53*, Rh110 quench 4 and Fluor interf inh >100.
COc1cc(/C=C2/C(=O)N(c3cccc(Br)c3)N=C2C)cc(OC)c1O was read as PREPL inh 0, UBC13 polyUb -90, Apaf-1 inh 82*, UCH37 inh 5, Apaf-1 inh conf 18 and Rh110 quench -1.
For C#CCOc1ccc(Br)cc1C=NO the results were UCH37 inh 1.
COc1ccc(-c2cc(=O)n(CCC#N)[nH]2)cc1 was read as PREPL inh 2, UBC13 polyUb -11, Apaf-1 inh 94*, UCH37 inh 6, Apaf-1 inh conf 7 and Rh110 quench -6.
